Reference: ChEMBL document CHEMBL1667787, “Synthesis and in vitro cytotoxicity evaluation of some fluorinated hexahydropyrimidine derivatives” (Bioorg Med Chem Lett, 2011)

Test: Cytotoxicity against human COLO320 cells after 72 hrs by Alamar Blue assay
Format: functional, cell-based
Conditions: COLO 320, 72 h
How it was run: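 COLO 320 HSR cells (ATCC) kept in RPMI 1640 with 10% FBS, bicarbonate, pyruvate, Hepes and antibiotics at 37 °C, 5% CO2. Seeded 1 × 10^4 cells/well, attached 24 h, then exposed 72 h to compound or DMSO vehicle. AlamarBlue added 1:10, incubated overnight at 37 °C, fluorescence read at 560 nm excitation/590 nm emission. Triplicates, means; IC50 by linear regression.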

| SMILES | IC50 |
| --- | --- |
| O=C(c1ccc2ccccc2c1)[C@@H]1[C@@H](c2ccc3c(c2)OCO3)NC(=S)N[C@@]1(O)C(F)(F)F | 9.9 µM |
| CCOC(=O)[C@@H]1[C@@H](c2ccc(F)cc2)NC(=S)N[C@@]1(O)C(F)(F)F | 75 µM |
| O=C(c1cccs1)[C@@H]1[C@@H](c2cccc(O)c2)NC(=S)N[C@@]1(O)C(F)(F)F | 72 µM |
| CCOC(=O)[C@@H]1[C@@H](c2cccc(C#N)c2)NC(=S)N[C@@]1(O)C(F)(F)F | > 100 µM |
| O=C(c1ccco1)[C@@H]1[C@@H](c2ccc3c(c2)OCO3)NC(=S)N[C@@]1(O)C(F)(F)F | 67 µM |
| CCOC(=O)[C@@H]1[C@@H](c2ccc3c(c2)OCO3)NC(=S)N[C@@]1(O)C(F)(F)F | 75 µM |
| CCOC(=O)[C@@H]1[C@@H](c2cccc(O)c2)NC(=S)N[C@@]1(O)C(F)(F)F | > 100 µM |
| O=C(c1cccs1)[C@@H]1[C@@H](c2ccc3c(c2)OCO3)NC(=S)N[C@@]1(O)C(F)(F)F | 62.5 µM |
| CCOC(=O)[C@@H]1[C@@H](c2ccccc2Br)NC(=S)N[C@@]1(O)C(F)(F)F | 73 µM |
| COc1ccc([C@H]2NC(=S)N[C@@](O)(C(F)(F)F)[C@@H]2C(=O)c2ccco2)cc1 | 11.5 µM |
| COc1ccc([C@H]2NC(=S)N[C@@](O)(C(F)(F)F)[C@@H]2C(=O)c2cccs2)cc1 | 75 µM |
| O=C(c1ccco1)[C@@H]1[C@@H](c2ccccc2)NC(=S)N[C@@]1(O)C(F)(F)F | 63 µM |
| COC(=O)[C@@H]1[C@@H](c2cccc(O)c2)NC(=S)N[C@@]1(O)C(F)(F)F | > 100 µM |
| O=C(c1ccco1)[C@@H]1[C@@H](c2cccc(O)c2)NC(=S)N[C@@]1(O)C(F)(F)F | > 100 µM |
| CCOC(=O)C1=C(C(F)(F)F)NC(SCC(=O)c2ccc(C(F)(F)F)cc2)NC1c1ccc2c(c1)OCO2 (stereo unspecified) | 8.1 µM |
| CCOC(=O)C1=C(C(F)(F)F)NC(=S)NC1c1ccc2c(c1)OCO2 (stereo unspecified) | 12.2 µM |
